Active and inactive are the calls of the source. No cut-off for these calls is given here.
Legend:
PANC-1 = experiment: Cytotoxicity against human PANC1 cells assessed as decrease in cell proliferation after 72 hrs by MTT assay; type: functional, cell-based; details: PANC-1, 72 h
Procedure, shortened: (§1)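 MTT assay. Cells (3000–8000/well) attached overnight in RPMI1640 with 10% FBS; the GR line was kept with 200 nM gemcitabine. Serial dilutions (30 nM–10 μM for most lines) were applied for 72 h. MTT was added at a final 300 μg/mL for 3 h at 37°C, formazan was dissolved in DMSO and A570 read. Inhibition = (1 − OD treated/OD control) × 100. IC50 given as mean ± SD, three independent experiments.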

BXPC-3 = experiment: Cytotoxicity against human BxPC3 cells assessed as decrease in cell proliferation after 72 hrs by MTT assay; type: functional, cell-based; details: BXPC-3, 72 h; procedure, shortened: as §1
MIA PaCa-2 [1] = experiment: Cytotoxicity against human MIAPaCa2 cells assessed as decrease in cell proliferation after 72 hrs by MTT assay; type: functional, cell-based; details: MIA PaCa-2, 72 h; procedure, shortened: as §1
[2] = Induction of compound aggregation
[3] = Induction of compound colloidal behavior
MIA PaCa-2 [4] = experiment: Induction of reactive oxygen species generation in human MIAPaCa2 cells at 1.1 to 10 uM after 24 hrs in presence of NAC by H2DCFDA reactivity assay; type: functional, cell-based
Procedure, shortened: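 H2DCFDA assay. Trypsinized MIA PaCa-2 cells in suspension were loaded with 20 μM H2DCFDA for 30 min at 37°C, washed and plated at 20,000/well. After 30 min they were treated with compound at 10, 3.3 or 1.1 μM. Fluorescence was read at 493/523 nm over time. DMSO basal and unstained controls were included. NAC pretreatment, where used, was 5 mM for 30 min. Duplicates, three independent experiments.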

[5] = Cytotoxicity against HPDEC assessed as decrease in cell proliferation after 72 hrs by MTT assay; type: cell-based; details: Homo sapiens; procedure, shortened: as §1
MIA PaCa-2 [6] = experiment: Cytotoxicity against human MIAPaCa2 cells assessed as decrease in cell proliferation after 72 hrs in presence of NAC by MTT assay; type: functional, cell-based
Procedure, shortened: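 MIA PaCa-2 cells were treated for 72 h with compound in the presence of 5 mM NAC. Viability was read by MTT (final 300 μg/mL, 3 h, A570). Mean ± SD of three independent experiments.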

MIA PaCa-2 [7] = experiment: Cytotoxicity against gemcitabine-resistant human MIAPaCa2 cells assessed as decrease in cell proliferation after 72 hrs by MTT assay; type: functional, cell-based; details: MIA PaCa-2, 72 h; procedure, shortened: as §1

Row | Structure (SMILES) | IC50 (PANC-1) [µM] | IC50 (BXPC-3) [µM] | IC50 (MIA PaCa-2 [1]) [µM] | Activity [2] | Activity [3] | Activity (MIA PaCa-2 [4]) | IC50 [5] [µM] | Activity (MIA PaCa-2 [6]) | IC50 (MIA PaCa-2 [7]) [µM]
1 | COc1ccc(-c2ccc(NC3=CC(=O)c4ncncc4C3=O)cc2)cc1 | 2.3 | 3.5 | 2.1 |  |  |  |  |  | 
2 | NC(=O)c1ccc(NC2=CC(=O)c3ncncc3C2=O)cc1 | 6.3 | > 10 | 8 |  |  |  |  |  | 
3 | Cc1ccc(-c2ccc(NC3=CC(=O)c4ncncc4C3=O)cc2F)cc1 | 4.8 | 5 | 4.6 |  |  |  |  |  | 
4 | COc1cc(NC2=CC(=O)c3ncncc3C2=O)cc(OC)c1OC | 0.8 | 1.6 | 1.5 | Active | Active | inactive | 3.2 | inactive | 2
5 | CCc1ccc(-c2ccc(NC3=CC(=O)c4ncncc4C3=O)cc2)cc1 | 1.2 | 3.1 | 2 |  |  |  |  |  | 
6 | O=C1C(Nc2cccc(B(O)O)c2)=CC(=O)c2ncncc21 | 9 | > 10 | > 10 |  |  |  |  |  | 
7 | COc1ccc(NC2=CC(=O)c3ncncc3C2=O)cc1OC | 0.9 | 1.5 | 1.8 |  |  |  |  |  | 
8 | CCOC(=O)c1ccc(NC2=CC(=O)c3ncncc3C2=O)cc1 | 1.6 | 5.9 | 5.5 |  |  |  |  |  | 
9 | O=C(NCCC[P+](c1ccccc1)(c1ccccc1)c1ccccc1)c1ccc(NC2=CC(=O)c3ncncc3C2=O)cc1 | 11.7 | 21.5 | 15.3 |  |  |  | 18.3 |  | 17.7
10 | OO |  |  |  |  |  |  |  | inactive | 
11 | COc1cc(NC2=CC(=O)c3ncncc3C2=O)cc(OC)c1 | 7.2 | 16.3 | 7.7 |  |  |  |  |  | 
12 | NS(=O)(=O)c1ccc(NC2=CC(=O)c3ncncc3C2=O)cc1 | > 10 | > 10 | > 10 |  |  |  |  |  | 
13 | O=C1C(Nc2ccc(Oc3ccccc3)cc2)=CC(=O)c2ncncc21 | 1.8 | 3.6 | 3.7 |  |  |  |  |  | 
14 | COc1cccc(NC2=CC(=O)c3ncncc3C2=O)c1 | 0.6 | 1.8 | 1.8 |  |  |  |  |  | 

— ChEMBL document CHEMBL4052826, “Design and Synthesis of Novel Reactive Oxygen Species Inducers for the Treatment of Pancreatic Ductal Adenocarcinoma” (J Med Chem, 2018)
